Experimental data: ChEMBL document CHEMBL6078712, “Triterpenoid phthalimides as selective anti-cancer agents targeting mitochondrial apoptosis” (Eur J Med Chem, 2025)
Active and inactive are the calls of the source. The calls are words filed in the database; no cut-off is given here.

Columns and labels:
[1] = tested on: CCRF-CEM; experiment: Induction of apoptosis in human CCRF-CEM cells assessed as late apoptotic cells at 1 times IC50 incubated for 24 hrs by Annexin V-FITC and PI staining based flow cytometric analysis (reference value: 0.4 %); assay type: functional
Procedure, shortened: (§1)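 Washed in Ca2+-containing binding buffer, then stained 15 min at room temperature in the dark with Annexin V-FITC and propidium iodide (PI at half the kit-recommended level). Read at once by flow cytometry with a 488 nm laser, ≥10,000 cells. Debris excluded; quadrants viable, early apoptotic, late apoptotic/necrotic, necrotic. Three independent experiments.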

[2] = tested on: CCRF-CEM; experiment: Induction of apoptosis in human CCRF-CEM cells assessed as viable cells at 1 times IC50 incubated for 24 hrs by Annexin V-FITC and PI staining based flow cytometric analysis (reference value: 97.4 %); assay type: functional; procedure, shortened: as §1
[3] = tested on: CCRF-CEM; experiment: Induction of cell cycle arrest in human CCRF-CEM cells assessed as downregulation of AKT phosphorylation at 1 times IC50 incubated for 24 hrs by Western blotting analysis; assay type: functional, cell-based
Procedure, shortened: (§2)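 30 µg protein per lane on SDS-PAGE, transferred to nitrocellulose, blocked in 5 % BSA/TBS-Tween. Primary antibodies overnight at 4 °C (Akt, P-Akt Ser473, STAT-3, caspase-3, PARP, cyclin D, cyclin A, Bcl-xL, Bak, Bid, Bim), then HRP secondary and ECL detection. GAPDH as loading control.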

[4] = tested on: CCRF-CEM; experiment: Induction of apoptosis in human CCRF-CEM cells assessed as upregulation of BIM expression at 1 to 5 times IC50 incubated for 24 hrs by Western blotting analysis; assay type: functional, cell-based; procedure, shortened: as §2
[5] = tested on: Mitochondrial membrane; experiment: Induction of mitochondrial membrane potential depolarization in human CCRF-CEM cells assessed as fold increase in fluorescence intensity at 5 times IC50 incubated for 24 hrs by JC-1 staining based flow cytometry; assay type: cell membranes
[6] = Stability in human plasma assessed as compound remaining at 2 uM incubated for 120 mins by RF-MS analysis; assay type: ADME, cell-free; details: read-out: Stability
Procedure, shortened: (§3)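 Human plasma stability, plasma protein binding and liver microsome stability, each run in triplicate. Error deviations below 10 %.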

[7] = Stability in human plasma assessed as compound remaining at 2 uM incubated for 30 mins by RF-MS analysis; assay type: ADME, cell-free; details: read-out: Stability; procedure, shortened: as §3
[8] = tested on: CCRF-CEM; experiment: Induction of apoptosis in human CCRF-CEM cells assessed as necrotic cells at 5 times IC50 incubated for 24 hrs by Annexin V-FITC and PI staining based flow cytometric analysis (reference value: 0.4 %); assay type: functional; procedure, shortened: as §1
[9] = tested on: HCT 116 TP53(-/-); experiment: Cytotoxicity against human HCT116-p53-null cells assessed as inhibition of cell growth incubated for 72 hrs by MTS assay; assay type: functional, cell-based
Procedure, shortened: (§4)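 MTS assay on eight human cancer lines and two non-tumour fibroblast lines. IC50 is the concentration that inhibits cell growth by 50 %. SD typically up to 15 % of the mean.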

[10] = Cytotoxicity against human MRC5 cells assessed as inhibition of cell growth incubated for 72 hrs by MTS assay; assay type: toxicity, cell-based; procedure, shortened: as §4
[11] = tested on: U2OS; experiment: Cytotoxicity against human U2OS cells assessed as inhibition of cell growth incubated for 72 hrs by MTS assay; assay type: functional, cell-based; procedure, shortened: as §4
[12] = tested on: K562; experiment: Cytotoxicity against human K562 cells assessed as inhibition of cell growth incubated for 72 hrs by MTS assay; assay type: functional, cell-based; details: K562, 72 h; procedure, shortened: as §4
[13] = tested on: CCRF-CEM; experiment: Induction of cell cycle arrest in human CCRF-CEM cells assessed as downregulation of total AKT expression at 5 times IC50 incubated for 24 hrs by Western blotting analysis; assay type: functional, cell-based; procedure, shortened: as §2

- fold change (FC) [5]: > 20
- remaining at 2 h, 2 µM [6]: 86%
- remaining at 0.5 h, 2 µM [7]: 91%
Structure (SMILES): CC(=O)O[C@H]1CC[C@]2(C)[C@H]3CC[C@@H]4[C@H]5[C@H](c6cc7c(c(-c8ccccc8)c6)C(=O)N(c6cc[nH]n6)C7=O)CC[C@]5(C(=O)O)CC[C@@]4(C)[C@]3(C)CC[C@H]2C1(C)C
- Activity [1]: 2.4%
- Activity [2]: 92.8%
- Activity [3]: Active
- Activity [4]: Active
- Activity [8]: 0.1%
- IC50 [9]: 13.7 µM
- IC50 at 72 h [10]: 22.6 µM
- IC50 [11]: 13.8 µM
- IC50 [12]: 14.5 µM
- Activity [13]: Active; Slight Activity Observed
